Where two headings read alike, the source gives them in different places.
How the values were obtained:
[1] = test system: E. granulosus ss protoscoleces (PSCs); assay: E. granulosus ss PSC killing assay; format: cell-based, Echinococcus granulosus sensu stricto; conditions: Echinococcus granulosus, 24 h, read-out: LC50 (protoscolicidal activity)
Procedure, shortened: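 Protoscoleces were aspirated from cysts in naturally infected sheep livers and cultured by a prior method. Wells held 200 PSCs; test compound from a 10× aqueous stock, final 34–114 μM; medium-only control. Incubation was 24 h at 37 °C, 5% CO2. Viability: 0.1% methylene blue for 5 min, with blue PSCs scored dead under an inverted microscope. Triplicate; LC50 by nonlinear regression.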

[2] = test system: E. granulosus ss cysts; assay: In vivo efficacy, oral administration, secondarily infected mice; design: species or system Echinococcus granulosus sensu stricto
Procedure, shortened: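 Microcyst-infected female BALB/c mice (3 months post-infection), 10 per group, were gavaged once daily for 30 days with 0.2 ml. Test compound 57 mg/kg was given in deionised water, albendazole 50 mg/kg in 0.5% carboxymethyl cellulose, and controls received deionised water. Necropsy 2 weeks post-treatment. Cysts were weighed and scored alive or dead by morphological type. One-way ANOVA or Kruskal-Wallis test.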

[3] = Tolerability, body weight and blood parameters, oral study; format: in vivo, mice
Procedure, shortened: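 In the oral study, infected BALB/c mice (n = 10 per group) were gavaged daily for 30 days with test compound in water, albendazole in 0.5% carboxymethyl cellulose, or water alone. Mice were monitored for morbidity signs and behaviour. Two weeks after treatment, plasma was collected, and body, liver, kidney and thymus weights were recorded.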

[4] = test system: E. granulosus ss cysts; assay: Transmission electron microscopy of cysts from treated mice; format: in vivo, Echinococcus granulosus sensu stricto
Procedure, shortened: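 Cysts came from infected BALB/c mice given test compound at 57 mg/kg, either i.p. once daily for 3 days or by gavage daily for 30 days, and from albendazole-treated (50 mg/kg p.o.) and untreated mice. Cyst ultrastructure was examined by transmission electron microscopy, covering the laminated layer, tegument, germinal layer and microtriches.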

[5] = test system: cystic echinococcosis; conditions: clinical study ref 5; cited from earlier work
[6] = test system: E. granulosus ss cysts; assay: In vivo efficacy, intraperitoneal administration, secondarily infected mice; design: species or system Echinococcus granulosus sensu stricto
Procedure, shortened: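 Female BALB/c mice, 6–8 weeks, were infected intraperitoneally with microcysts and randomised at 3 months. Test compound in saline at 14, 28 or 57 mg/kg (n = 10 each), 1.0 ml i.p. once daily for 3 days; saline controls n = 12. Necropsy 2 weeks post-treatment. Cysts were weighed, and viability was scored by morphology: type 1 alive, types 2–3 dead. Kruskal-Wallis test.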

[7] = test system: E. granulosus ss cysts; assay: Microinjection treatment of cysts; format: in vivo, Echinococcus granulosus sensu stricto
[8] = In vivo pharmacokinetics and tissue distribution; design: species or system mice; conditions: for Kp: male, ICR, mouse, intraperitoneal, 57 mg/kg
Procedure, shortened: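 Male ICR mice (20–22 g, 3 per time point) received a single 57 mg/kg i.p. dose. Plasma was precipitated with acetonitrile containing internal standards and centrifuged at 2600 g for 10 min at 4 °C. Liver and lung were homogenised in 4 volumes of 100 mM phosphate buffer, pH 7.4, and processed alike. Samples taken 0.25–48 h were measured by LC-MS/MS and analysed non-compartmentally.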

[9] = molecular target: T1, CYP1A2 (Homo sapiens, UniProt P05177); assay: CYP450 inhibition assay, human liver microsomes; format: in vitro ADME
T1 sequence (P05177 1-516): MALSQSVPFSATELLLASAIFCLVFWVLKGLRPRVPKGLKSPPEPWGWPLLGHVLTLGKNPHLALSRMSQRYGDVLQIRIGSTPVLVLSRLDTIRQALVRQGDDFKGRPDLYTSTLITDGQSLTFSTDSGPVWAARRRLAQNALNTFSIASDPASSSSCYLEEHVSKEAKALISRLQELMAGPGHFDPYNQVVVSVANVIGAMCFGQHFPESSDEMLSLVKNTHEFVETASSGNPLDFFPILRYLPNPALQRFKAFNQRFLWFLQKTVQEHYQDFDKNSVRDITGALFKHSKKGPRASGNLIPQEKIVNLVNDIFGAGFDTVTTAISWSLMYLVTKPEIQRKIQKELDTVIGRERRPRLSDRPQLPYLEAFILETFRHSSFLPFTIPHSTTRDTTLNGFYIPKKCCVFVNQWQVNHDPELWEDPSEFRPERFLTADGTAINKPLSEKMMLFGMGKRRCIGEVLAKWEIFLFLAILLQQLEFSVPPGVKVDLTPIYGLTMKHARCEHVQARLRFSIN

[10] = molecular target: CYP2C9 (Homo sapiens, UniProt P11712); assay: CYP450 inhibition assay, human liver microsomes; format: in vitro ADME
CYP2C9, sequence (P11712 whole entry): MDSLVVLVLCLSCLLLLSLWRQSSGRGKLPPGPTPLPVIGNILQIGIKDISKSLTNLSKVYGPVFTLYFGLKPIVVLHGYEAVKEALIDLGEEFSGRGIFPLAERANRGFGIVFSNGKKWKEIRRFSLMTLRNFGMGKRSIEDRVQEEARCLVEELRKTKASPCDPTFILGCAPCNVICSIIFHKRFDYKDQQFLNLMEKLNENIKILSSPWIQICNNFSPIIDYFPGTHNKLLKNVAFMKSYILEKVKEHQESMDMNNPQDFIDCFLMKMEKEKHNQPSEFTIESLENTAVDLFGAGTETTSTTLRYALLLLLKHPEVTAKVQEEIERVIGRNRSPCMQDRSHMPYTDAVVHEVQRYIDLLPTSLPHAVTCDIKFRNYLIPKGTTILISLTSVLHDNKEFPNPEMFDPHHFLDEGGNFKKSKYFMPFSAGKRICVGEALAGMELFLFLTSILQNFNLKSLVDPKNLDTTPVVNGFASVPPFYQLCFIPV

[11] = molecular target: CYP2C19 (Homo sapiens, UniProt P33261); assay: CYP450 inhibition assay, human liver microsomes; format: in vitro ADME
CYP2C19, sequence (P33261 whole entry): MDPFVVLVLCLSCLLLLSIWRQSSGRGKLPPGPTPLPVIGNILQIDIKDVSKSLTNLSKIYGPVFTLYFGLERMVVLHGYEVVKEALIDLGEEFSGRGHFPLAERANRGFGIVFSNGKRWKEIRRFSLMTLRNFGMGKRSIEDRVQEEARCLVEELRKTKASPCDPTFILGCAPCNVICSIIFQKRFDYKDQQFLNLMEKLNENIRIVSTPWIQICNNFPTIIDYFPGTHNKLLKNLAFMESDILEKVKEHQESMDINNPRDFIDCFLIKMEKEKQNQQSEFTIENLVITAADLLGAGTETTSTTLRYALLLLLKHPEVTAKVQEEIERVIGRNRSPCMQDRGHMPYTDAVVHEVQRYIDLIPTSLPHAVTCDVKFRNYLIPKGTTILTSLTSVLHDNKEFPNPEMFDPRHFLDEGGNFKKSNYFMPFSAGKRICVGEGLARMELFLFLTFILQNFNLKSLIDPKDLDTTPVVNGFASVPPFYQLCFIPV

[12] = molecular target: CYP3A4 (Homo sapiens, UniProt P08684); assay: CYP450 inhibition assay, human liver microsomes; format: in vitro ADME
CYP3A4, sequence (P08684 whole entry): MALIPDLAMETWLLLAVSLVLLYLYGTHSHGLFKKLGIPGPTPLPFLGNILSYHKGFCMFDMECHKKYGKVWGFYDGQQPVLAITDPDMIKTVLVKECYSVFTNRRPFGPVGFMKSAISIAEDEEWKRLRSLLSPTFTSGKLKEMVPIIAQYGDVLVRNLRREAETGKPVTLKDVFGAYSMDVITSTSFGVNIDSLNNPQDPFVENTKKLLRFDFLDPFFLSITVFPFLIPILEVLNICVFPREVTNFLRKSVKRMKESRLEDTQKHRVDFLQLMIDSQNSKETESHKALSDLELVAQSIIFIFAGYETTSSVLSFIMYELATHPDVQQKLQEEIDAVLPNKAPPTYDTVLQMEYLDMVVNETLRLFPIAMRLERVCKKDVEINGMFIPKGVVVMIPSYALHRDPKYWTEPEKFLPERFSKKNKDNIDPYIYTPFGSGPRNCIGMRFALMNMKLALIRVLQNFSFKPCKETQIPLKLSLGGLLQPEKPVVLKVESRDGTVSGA

[13] = molecular target: CYP2D6 (Homo sapiens, UniProt P10635); assay: CYP450 inhibition assay, human liver microsomes; format: in vitro ADME
CYP2D6, sequence (P10635 whole entry): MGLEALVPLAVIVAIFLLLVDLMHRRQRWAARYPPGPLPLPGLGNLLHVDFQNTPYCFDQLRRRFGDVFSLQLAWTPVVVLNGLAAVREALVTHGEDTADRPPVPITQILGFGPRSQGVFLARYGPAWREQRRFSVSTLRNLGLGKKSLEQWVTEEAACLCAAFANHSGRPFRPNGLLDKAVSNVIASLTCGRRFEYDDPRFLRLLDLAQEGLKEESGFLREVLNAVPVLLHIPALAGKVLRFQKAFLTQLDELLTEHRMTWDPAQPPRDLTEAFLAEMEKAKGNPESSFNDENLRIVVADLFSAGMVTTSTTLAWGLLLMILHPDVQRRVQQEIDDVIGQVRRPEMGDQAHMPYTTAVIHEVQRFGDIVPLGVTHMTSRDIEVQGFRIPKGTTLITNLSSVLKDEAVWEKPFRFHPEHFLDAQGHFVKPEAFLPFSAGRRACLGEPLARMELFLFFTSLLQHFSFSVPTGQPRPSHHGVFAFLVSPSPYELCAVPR

[14] = molecular target: T2, E. granulosus ss topoisomerase I (Egtopo I) (Echinococcus granulosus, UniProt W6UT38); assay: Egtopo I-mediated DNA relaxation assay; format: biochemical, Echinococcus granulosus sensu stricto; conditions: read-out: IC50 Egtopo I activity; relaxation of supercoiled pBR322, 30 min 37 °C
T2 sequence (W6UT38 1-621): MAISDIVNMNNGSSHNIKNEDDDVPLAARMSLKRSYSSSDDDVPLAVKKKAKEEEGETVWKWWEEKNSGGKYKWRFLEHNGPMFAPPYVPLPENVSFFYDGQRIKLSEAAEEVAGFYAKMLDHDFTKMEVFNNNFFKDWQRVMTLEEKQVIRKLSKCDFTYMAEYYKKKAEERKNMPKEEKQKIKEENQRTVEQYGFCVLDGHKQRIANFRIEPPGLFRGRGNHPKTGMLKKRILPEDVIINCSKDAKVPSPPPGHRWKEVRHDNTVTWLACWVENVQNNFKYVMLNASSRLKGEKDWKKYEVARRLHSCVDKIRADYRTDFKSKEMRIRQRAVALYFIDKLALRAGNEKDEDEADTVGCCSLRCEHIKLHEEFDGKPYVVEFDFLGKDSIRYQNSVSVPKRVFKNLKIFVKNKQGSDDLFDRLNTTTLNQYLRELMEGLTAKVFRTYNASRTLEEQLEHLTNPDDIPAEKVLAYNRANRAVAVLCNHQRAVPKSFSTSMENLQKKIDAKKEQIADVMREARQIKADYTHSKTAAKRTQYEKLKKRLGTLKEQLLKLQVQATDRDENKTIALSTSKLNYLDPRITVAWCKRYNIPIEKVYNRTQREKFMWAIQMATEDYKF
Procedure, shortened: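 Kit-based relaxation assay with pBR322 (200 ng), Egtopo I (300 ng) and 0.1% BSA. Test compound at final 50, 100, 150, 200, 300, 400, 500 and 600 μM in assay buffer, 30 min at 37 °C. Stopped with 10% SDS plus loading buffer, run on 1% agarose and stained with ethidium bromide (5 μg/ml). IC50 from a nonlinear regression fit, n = 3.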

[15] = test system: caspase-3; assay: Caspase-3 activity assay in PSCs; format: cell-based, E. granulosus; conditions: 100 µM 24 h, vs vehicle controls
[16] = test system: E. granulosus ss PSCs; assay: TUNEL assay in PSCs; format: cell-based; conditions: 100 µM, 24 h
[17] = test system: E. granulosus ss PSCs; assay: DNA fragmentation assay in PSCs; format: cell-based; conditions: 50 μM, 24 h
[18] = Tolerability, organ weights and blood parameters, intraperitoneal study; format: in vivo, mice
Procedure, shortened: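 Microcyst-infected female BALB/c mice were dosed i.p. once daily for 3 days with test compound in saline (14, 28, 57 mg/kg; n = 10) or saline (n = 12). During treatment they were watched for emaciation, hunched back, ruffled coat, appetite and behaviour changes. Two weeks post-treatment, plasma was taken for haematology and biochemistry, and liver, kidneys, thymus and body were weighed.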

[19] = 28 days oral treatment NOAEL in the rat; conditions: in vivo, 23 mg/kg/day
[20] = 28 days oral treatment NOAEL in the dog; conditions: in vivo, 5 mg/kg/day
[21] = dogs, oral 24 mg/kg/day for 30 days ref 20; cited from earlier work
[22] = rat, 28 days oral treatment ref 16; cited from earlier work
[23] = dog, 28 days oral treatment ref 16; cited from earlier work
[24] = test system: bone marrow; conditions: mice, bone marrow ref 38, 39; cited from earlier work
[25] = test system: Salmonella typhimurium strains; conditions: cited from earlier work
[26] = 0 to 48 h, single 57 mg/kg i.p.

## CCCSc1ccc2nc(NC(=O)OC)[nH]c2c1 [ABZ, albendazole]
[1]
  LC50: 79.2 ± 3.9 µM
[2]; ABZ 50 mg/kg p.o. q.d. 30 days
  cyst mortality rate: 22.2%
  cyst weight reduction: 48.1%
[3]; ABZ 50 mg/kg p.o. 30 days
  body weight: minor loss of body weight
[4]; ABZ 50 mg/kg, p.o.
  cyst ultrastructure (TEM): did not exhibit obvious ultrastructural changes
[5]
  CE cases that did not respond favorably to treatment: approximately 40%

## COc1ccc2nc3cc(Cl)ccc3c(Nc3cc(CN4CCCC4)c(O)c(CN4CCCC4)c3)c2n1 [PND, pyronaridine]
[1]
  LC50: 49 ± 0.2 µM
[6]; 57 mg/kg i.p. q.d. 3 days
  cyst mortality: 100%
[6]; 57 mg/kg i.p. q.d. 3 days, vs unmedicated mice
  wet cyst weight reduction: 38.7%
[6]; 14, 28 and 57 mg/kg i.p. q.d. 3 days
  growth of cysts: successfully suppressed the growth of cysts
[2]; PND 57 mg/kg p.o. q.d. 30 days
  cysts killed (mortality rate): 90.7%
[2]; PND 57 mg/kg p.o. q.d. 30 days, vs vehicle control
  parasite wet weight reduction: 42.4%
[7]; 200 μM microinjected, 35 cysts/mouse transferred, 30 days
  cyst counts: 6.4 ± 1.2
[7]; 200 μM microinjected, 30 days post-treatment, vs saline group
  parasite wet weight reduction: 52.3%
[7]; microinjection with PND
  cysts killed after microinjection: more than 90%
[8]; [26]
  average concentration in the liver: 435.7 µmol/kg
  average concentration in the lungs: 122.5 µmol/kg
  average plasma concentration: 1.5 µM
[8]; liver/plasma
  Kp: 290
[8]; lungs/plasma
  Kp: 81.7
[9]
  IC50: > 10 µM
[10]
  IC50: > 10 µM
[11]
  IC50: > 10 µM
[12]
  IC50: > 10 µM
[13]
  IC50: 1.53 µM
[14]
  IC50: 209.7 ± 1.1 µM
[15]
  increase in caspase-3 activity: 20 fold
[16]
  TUNEL staining (DNA fragmentation): abundant TdT dUTP nick-end labeling (TUNEL)-positive cells were observed
[17]
  DNA ladder on agarose gel: a clear pattern of DNA fragmentation (DNA ladder) was observed
[18]; 14, 28, 57 mg/kg i.p. q.d. 3 days
  behaviour and adverse effects: without obvious adverse effects
[18]; high-dosage group (57 mg/kg i.p.), vs control
  liver weight: a minor increase in liver weight
[3]; PND 57 mg/kg p.o. 30 days
  body weight: minor loss of body weight
[4]; PND 57 mg/kg, both i.p. and p.o.
  cyst ultrastructure (TEM): devastating damage of the cyst tissues
[19]
  NOAEL at 28 days: 3.7 mg/kg/day
[20]
  NOAEL at 28 days: 2.7 mg/kg/day
[21]
  tolerability: well tolerated
[22]
  no observed adverse effect level (NOAEL): 23 mg/kg/day
[23]
  no observed adverse effect level (NOAEL): 5 mg/kg/day
[24]
  micronucleus frequency: no increase in micronucleus frequency in the bone marrow
[25]; strain TA1537 ref 40
  Ames mutagenicity: evidence of bacterial mutagenicity
[25]; strains TA100, TA98, TA1535 and TA1538 ref 40
  Ames mutagenicity: did not induce mutations
